Shown are actives, neighbours in structure and some others; about 3.7% of the full set was active somewhere.
Exocytosis inh – LAMP-1 surface exposure blockers, TALL-104 cells – cell-based, flow cytometry, MLPCN library, primary screen | TALL-104 LAMP-1 surface exposure; cells stimulated with thapsigargin and PMA | inhibition, % at 10 µM | hit rate 0.66% among 360,000;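 active means inhibition above about 55%, limit read from the data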
MC4R ag barr – MC4R agonists recruiting beta-arrestin, primary screen, cell-based, luminescence, agonist arm of biased-ligand search; hit rate 0.98% among 360,000; activation, % at 8.9 µM; Melanocortin receptor 4 (Homo sapiens), P32245; U2OS MC4R beta-arrestin complementation; percent of melanotan II response, DMSO zero; AID 540308, 2011;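 active means activation above a per-plate cutoff, the mean activation of sample wells on that plate plus 3 SD, cut at about 8% in these data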
Myeloid diff 2 – induction of myeloid progenitor differentiation, primary screen, cell-based, flow cytometry, MLPCN library. calls only at 10 µM. ER-HoxA9 myeloid progenitors, lysozyme-GFP differentiation. hit rate 1% among 360,000. AID 624256, 2012;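 active means normalized GFP-positive differentiation at or above the plate's own cutoff, the solvent-only control mean plus 3 SD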;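 further: cells exposed to compound for four days before flow analysis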
EBI2 block – EBI2 receptor antagonists, beta-arrestin recruitment, primary screen, cell-based, luminescence, 7a,25-OHC stimulation, uHTS; 7a,25-OHC stimulated; AID 651636, 2012; hit rate 0.81% among 360,000; G-protein coupled receptor 183 (Homo sapiens), P32249; inhibition, % at 5 µM; in the data active means inhibition above about 38%;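 further: enzyme fragment complementation signal reports receptor beta-arrestin coupling in cells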
Target sequence (P32249 whole entry, looked up, the tested form may be a part): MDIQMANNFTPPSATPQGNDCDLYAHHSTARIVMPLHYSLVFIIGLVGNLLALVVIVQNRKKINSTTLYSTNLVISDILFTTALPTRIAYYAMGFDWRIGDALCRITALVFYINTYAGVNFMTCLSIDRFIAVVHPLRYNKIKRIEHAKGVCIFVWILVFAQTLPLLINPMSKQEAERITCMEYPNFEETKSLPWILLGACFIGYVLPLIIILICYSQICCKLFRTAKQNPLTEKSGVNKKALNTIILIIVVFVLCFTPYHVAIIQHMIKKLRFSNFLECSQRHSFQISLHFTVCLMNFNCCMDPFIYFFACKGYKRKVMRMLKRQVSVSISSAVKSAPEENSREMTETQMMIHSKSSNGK
MC4R antagonist – MC4R antagonists of cAMP signaling, primary screen, cell-based, TR-FRET, antagonist arm of biased-ligand search | MC4R-expressing cells, MTII-stimulated cAMP, LANCE TR-FRET | inhibition, % at 6.5 µM | hit rate 0.48% among 360,000 | AID 540295, 2011;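 active means inhibition above its plate's cutoff, the mean of tested wells on that plate plus 3 SD, cut at about 29% in these data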
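System – human MC4R-expressing U2OS cells · Also added – Melanotan II · Dosing – one concentration, 6.5 µM nominal · Timing – 30-min compound, 1-h challenge, 1-h detection, room temperature · Measured by – Eu-cAMP/anti-cAMP TR-FRET, emission 671 nm · Replicates – singlicate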
Granule exo CP1 – inhibitors of lytic granule exocytosis, confirmation, TALL-104 cells, flow cytometry, Cherry Pick01. shares compounds with Exocytosis inh. LAMP-1 externalization; stimulated with PMA plus thapsigargin. inhibition, % at 10 µM. hit rate 11% among 1,500. AID 651954, 2012; in the data active means inhibition above about 60%
Large screens that a line does not name were inactive (follow-up assays come after a bar, where shown).

Cc1oc(=O)c(NC(=O)c2ccc(Cl)cc2)cc1C(=O)c1ccccc1	Exocytosis inh 103 | Granule exo CP1 inactive
Cc1nc(S/C(=C/c2ccc(-c3ccc(C(=O)O)cc3)o2)C(=O)O)n[nH]1	none
CC(=O)[C@H]1CC[C@H]2[C@@H]3CCC4=CC(=O)CC[C@]4(C)[C@H]3CC[C@]12C	none
CSCC(CO)NS(=O)(=O)c1ccc(C)cc1 (stereo not given)	none
Cc1cc2oc(=O)cc(CN(C)Cc3ccccc3)c2cc1C(C)C	Exocytosis inh 69 | Granule exo CP1 inactive
O=C(NCc1ccc(OC(F)(F)F)cc1)C1CC(c2cccc(F)c2)=NO1 (stereo not given)	none
CSc1nc(C(C)C)ccc1CNC(=O)CC(C)c1ccccc1 (stereo not given)	Exocytosis inh 63 | Granule exo CP1 inactive
O=C(Nc1ccc(Nc2ccccc2)cc1)C1CC1	none
CCOc1cccc2sc(N(CCCN(C)C)C(=O)c3ccc(S(=O)(=O)N(CC)Cc4ccccc4)cc3)nc12	Exocytosis inh 64 | Granule exo CP1 60
N#Cc1ccc(-c2nc3c4ccccc4ccn3c2Cc2cccc(Cl)c2)cc1	none (no result: MC4R ag barr, MC4R antagonist)
COc1ccc(Cl)cc1N(C(=O)c1ccco1)C(C(=O)NC1CCCC1)c1ccco1 (stereo not given)	Exocytosis inh 64 | Granule exo CP1 inactive
COc1cccc(-c2csc(NC(=O)Nc3ccccc3)n2)c1	Exocytosis inh 88 | Granule exo CP1 inactive
CCO[C@H]1OC(C(=O)NC2CC2)=C[C@@H](c2c[nH]c3ccccc23)[C@@H]1CCCO	Exocytosis inh 56 | Granule exo CP1 inactive
O=C(Cc1coc2ccc3ccccc3c12)NCc1ccccc1	none
Cc1ccc(NCCCn2cnc(C(=O)Nc3ccc(C)c(C)c3)n2)cc1C	none
C=CCn1c(C)nnc1SCC(=O)Nc1oc(C)c2c(C)n[nH]c(=O)c12	Exocytosis inh 80 | Granule exo CP1 inactive
O=C(NCc1ccncc1)C(=O)Nc1nc(C23CC4CC(CC(C4)C2)C3)cs1	Exocytosis inh 77 | Granule exo CP1 inactive
CNC[C@H]1Oc2c(NS(=O)(=O)c3cccs3)cccc2C(=O)N([C@H](C)CO)C[C@@H]1C	Exocytosis inh 77 | Granule exo CP1 inactive
CCOC(=O)c1c(NC(=O)c2cccs2)sc2c1CCN(C(=O)OCC)C2	Exocytosis inh 83 | Granule exo CP1 inactive
CCCCCCc1c(C)c2ccc(OCC(=O)N3CCC[C@H]3C(=O)O)c(C)c2oc1=O	none
Cc1ccnc(NC(=O)C2CCN(S(=O)(=O)c3ccc(Cl)c(C(F)(F)F)c3)CC2)c1	none
COc1cccc(NC(=O)c2cc3ccccc3cc2OC)c1	none
O=C(NC1CCCC1)C(c1ccccc1)n1c(-c2ccc3c(c2)CCO3)nc2ccccc21 (stereo not given)	none (no result: MC4R ag barr, MC4R antagonist)
Cc1cccc(NC(=O)CCCn2c(=S)[nH]c3ccccc3c2=O)c1	none
COc1ccc(OC)c(/C=C2\NC(=O)NC2=O)c1	none
COc1ccc(-n2c(Cc3cccn3C)nnc2SCC(=O)Nc2ccccc2)cc1	none
Nc1ccc2nc(-c3cccnc3)[nH]c2c1	none
Cc1ccc(CNC(=O)C2CC(c3cccc(F)c3)=NO2)cc1 (stereo not given)	Exocytosis inh 72 | Granule exo CP1 inactive
COC(C(=O)Nc1ccnn1C1CCN(Cc2nccs2)CC1)c1ccccc1 (stereo not given)	none
CCOC(=O)C1CCCC12Nc1cccc3cccc(c13)N2 (stereo not given)	Exocytosis inh 86 | Granule exo CP1 inactive
Cc1cc(C(=O)OCC(=O)N(C)c2ccccc2)c(C)o1	none

Screening results deposited in PubChem by several laboratories.
